≈ marks a conversion by molar mass, not a printed value. Calls of active or inactive are those of the source. No cut-off for these calls is given here.
Assays:
Escherichia coli [1] = assay: Antimicrobial activity against Escherichia coli ATCC 35218 assessed as diameter of inhibition zone at 40 uM after 24 hrs by Kirby -Baur disc diffusion method; format: functional; conditions: ATCC 35218, 24 h, read-out: DIZ
Outline: (§1)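 Kirby-Bauer disc diffusion was used. Acetone stocks (160 µM) were serially doubled down to 80, 40 and 20 µM. 4 µL of each went onto 5 mm sterile paper discs, which were dried 30 min at 50 °C. Inoculum was 1.5 × 10⁸ CFU/mL diluted to 3 × 10² CFU/mL, and 50 µL was spread on Mueller-Hinton agar. After 24 h at 37 °C the inhibition-zone diameter was measured. Ciprofloxacin served as positive control.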

Trichoderma viride [2] = assay: Antifungal activity against Trichoderma viride MTCC 1107 after 48 hrs; format: functional; conditions: MTCC 1107, 48 h
Pseudomonas aeruginosa [3] = assay: Antimicrobial activity against Pseudomonas aeruginosa ATCC 15499 after 24 hrs by broth micro serial dilution method; format: functional; conditions: ATCC 15499, 24 h
Outline: (§2)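 This was broth microdilution in autoclaved Mueller-Hinton broth. 150 µL of compound per well was serially diluted […], and 50 µL of test organism was added. Plates were incubated 24 h at 37 °C and optical density was read.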

Aspergillus niger [4] = assay: Antifungal activity against Aspergillus niger MTCC 1108 after 48 hrs; format: functional; conditions: MTCC 1108, 48 h
Aspergillus flavus [5] = assay: Antifungal activity against Aspergillus flavus MTCC 1021 assessed as zone of inhibition at 20 uM after 48 hrs by disc diffusion method; format: functional
Outline: (§3)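 Spores from 4-day potato dextrose agar cultures, suspended in sterile water at 1.5 × 10⁵ CFU/mL. 0.2 mL was spread on potato dextrose agar. 5 mm filter-paper discs soaked with test compound were laid on the lawn. Incubation was 48 h at 28 °C, then the inhibition zone was measured in mm. Fluconazole was the positive control and acetone the negative control.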

Salmonella typhi [6] = assay: Antimicrobial activity against Salmonella typhi ATCC 23564 after 24 hrs by broth micro serial dilution method; format: functional, Salmonella enterica subsp. enterica serovar Typhi; conditions: Salmonella enterica, ATCC 23564, 24 h
Aspergillus niger [7] = assay: Antifungal activity against Aspergillus niger MTCC 1108 assessed as zone of inhibition at 20 uM after 48 hrs by disc diffusion method; format: functional; outline: as §3
Salmonella typhi [8] = assay: Antimicrobial activity against Salmonella typhi ATCC 23564 assessed as diameter of inhibition zone at 40 uM after 24 hrs by Kirby -Baur disc diffusion method; format: functional, Salmonella enterica subsp. enterica serovar Typhi; conditions: Salmonella enterica, ATCC 23564, 24 h; read-out: DIZ
Escherichia coli [9] = assay: Antimicrobial activity against Escherichia coli ATCC 35218 after 24 hrs by broth micro serial dilution method; format: functional; conditions: ATCC 35218, 24 h; outline: as §2
QG-56 = assay: Cytotoxicity against human QG56 cells after 24 hrs by MTT assay; format: functional, cell-based
Outline: (§4)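 The MTT assay seeded 5 × 10⁴ cells per well and grew them 24 h in RPMI 1640 with compound at 2.5–200 µM. Medium without cells was the blank and adriamycin the positive control. MTT was added for 4 h at 37 °C, formazan was solubilised, and absorbance was read at 570 nm. IC50 is the concentration that cuts viability 50% against untreated cells.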

Trichoderma viride [10] = assay: Antifungal activity against Trichoderma viride MTCC 1107 assessed as zone of inhibition at 20 uM after 48 hrs by disc diffusion method; format: functional; conditions: MTCC 1107, 48 h, read-out: IZ; outline: as §3
Bacillus cereus [11] = assay: Antimicrobial activity against Bacillus cereus MTCC 7350 assessed as diameter of inhibition zone at 20 uM after 24 hrs by Kirby -Baur disc diffusion method; format: functional; conditions: MTCC 7350, 24 h, read-out: DIZ; outline: as §1
Mus musculus = assay: Antiinflammatory activity in mouse assessed as inhibition of carrageenan-induced increase in paw volume at 200 mg/kg administered 1 hr prior to carrageenan challenge measured after 3 hrs relative to control; format: functional
Outline: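 Mice were fasted 2 h and placed in groups of five. Controls received saline i.p. Phenylbutazone was given at 100 mg/kg i.p., curcumin at 200 mg/kg i.p., and derivatives at 200 mg/kg. After 1 h, 0.1 mL of 1% carrageenan in saline was injected subplantar into the right hind paw. Paw volume was followed by plethysmometer for 3 h, and % inhibition was calculated as (Vc − Vt)/Vc × 100.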

Curvularia lunata [12] = assay: Antifungal activity against Curvularia lunata MTCC 581 assessed as zone of inhibition at 20 uM after 48 hrs by disc diffusion method; format: functional; conditions: MTCC 581, 48 h, read-out: IZ; outline: as §3
Aspergillus flavus [13] = assay: Antifungal activity against Aspergillus flavus MTCC 1021 assessed as zone of inhibition at 40 uM after 48 hrs by disc diffusion method; format: functional; outline: as §3
Aspergillus niger [14] = assay: Antifungal activity against Aspergillus niger MTCC 1108 assessed as zone of inhibition at 40 uM after 48 hrs by disc diffusion method; format: functional; outline: as §3
Escherichia coli [15] = assay: Antimicrobial activity against Escherichia coli ATCC 35218 assessed as diameter of inhibition zone at 20 uM after 24 hrs by Kirby -Baur disc diffusion method; format: functional; conditions: ATCC 35218, 24 h, read-out: DIZ; outline: as §1
Staphylococcus aureus [16] = assay: Antimicrobial activity against Staphylococcus aureus ATCC 11632 assessed as diameter of inhibition zone at 20 uM after 24 hrs by Kirby -Baur disc diffusion method; format: functional; conditions: ATCC 11632, 24 h, read-out: DIZ; outline: as §1
Staphylococcus aureus [17] = assay: Antimicrobial activity against Staphylococcus aureus ATCC 11632 assessed as diameter of inhibition zone at 80 uM after 24 hrs by Kirby -Baur disc diffusion method; format: functional; conditions: ATCC 11632, 24 h, read-out: DIZ; outline: as §1
Salmonella typhi [18] = assay: Antimicrobial activity against Salmonella typhi ATCC 23564 assessed as diameter of inhibition zone at 20 uM after 24 hrs by Kirby -Baur disc diffusion method; format: functional, Salmonella enterica subsp. enterica serovar Typhi; conditions: Salmonella enterica, ATCC 23564, 24 h; read-out: DIZ
Aspergillus flavus [19] = assay: Antifungal activity against Aspergillus flavus MTCC 1021 assessed as zone of inhibition at 80 uM after 48 hrs by disc diffusion method; format: functional; conditions: MTCC 1021, 48 h, read-out: IZ; outline: as §3
HepG2 = assay: Cytotoxicity against human HepG2 cells after 24 hrs by MTT assay; format: functional, cell-based; outline: as §4
Staphylococcus aureus [20] = assay: Antimicrobial activity against Staphylococcus aureus ATCC 11632 assessed as diameter of inhibition zone at 40 uM after 24 hrs by Kirby -Baur disc diffusion method; format: functional; conditions: ATCC 11632, 24 h, read-out: DIZ; outline: as §1
Pseudomonas aeruginosa [21] = assay: Antimicrobial activity against Pseudomonas aeruginosa ATCC 15499 assessed as diameter of inhibition zone at 40 uM after 24 hrs by Kirby -Baur disc diffusion method; format: functional; conditions: ATCC 15499, 24 h, read-out: DIZ; outline: as §1
Trichoderma viride [22] = assay: Antifungal activity against Trichoderma viride MTCC 1107 assessed as zone of inhibition at 80 uM after 48 hrs by disc diffusion method; format: functional; conditions: MTCC 1107, 48 h, read-out: IZ; outline: as §3
Aspergillus niger [23] = assay: Antifungal activity against Aspergillus niger MTCC 1108 assessed as zone of inhibition at 80 uM after 48 hrs by disc diffusion method; format: functional; conditions: MTCC 1108, 48 h, read-out: IZ; outline: as §3
Staphylococcus aureus [24] = assay: Antimicrobial activity against Staphylococcus aureus ATCC 11632 after 24 hrs by broth micro serial dilution method; format: functional; conditions: ATCC 11632, 24 h; outline: as §2
Aspergillus flavus [25] = assay: Antifungal activity against Aspergillus flavus MTCC 1021 after 48 hrs; format: functional; conditions: MTCC 1021, 48 h
HeLa = assay: Cytotoxicity against human HeLa cells after 24 hrs by MTT assay; format: functional, cell-based; outline: as §4
Pseudomonas aeruginosa [26] = assay: Antimicrobial activity against Pseudomonas aeruginosa ATCC 15499 assessed as diameter of inhibition zone at 20 uM after 24 hrs by Kirby -Baur disc diffusion method; format: functional; conditions: ATCC 15499, 24 h, read-out: DIZ; outline: as §1
Escherichia coli [27] = assay: Antimicrobial activity against Escherichia coli ATCC 35218 assessed as diameter of inhibition zone at 80 uM after 24 hrs by Kirby -Baur disc diffusion method; format: functional; conditions: ATCC 35218, 24 h, read-out: DIZ; outline: as §1
Bacillus cereus [28] = assay: Antimicrobial activity against Bacillus cereus MTCC 7350 assessed as diameter of inhibition zone at 40 uM after 24 hrs by Kirby -Baur disc diffusion method; format: functional; conditions: MTCC 7350, 24 h, read-out: DIZ; outline: as §1
Bacillus cereus [29] = assay: Antimicrobial activity against Bacillus cereus MTCC 7350 after 24 hrs by broth micro serial dilution method; format: functional; conditions: MTCC 7350, 24 h; outline: as §2
Salmonella typhi [30] = assay: Antimicrobial activity against Salmonella typhi ATCC 23564 assessed as diameter of inhibition zone at 80 uM after 24 hrs by Kirby -Baur disc diffusion method; format: functional, Salmonella enterica subsp. enterica serovar Typhi; conditions: Salmonella enterica, ATCC 23564, 24 h; read-out: DIZ
Pseudomonas aeruginosa [31] = assay: Antimicrobial activity against Pseudomonas aeruginosa ATCC 15499 assessed as diameter of inhibition zone at 80 uM after 24 hrs by Kirby -Baur disc diffusion method; format: functional; conditions: ATCC 15499, 24 h, read-out: DIZ; outline: as §1
Curvularia lunata [32] = assay: Antifungal activity against Curvularia lunata MTCC 581 assessed as zone of inhibition at 80 uM after 48 hrs by disc diffusion method; format: functional; conditions: MTCC 581, 48 h, read-out: IZ; outline: as §3
Curvularia lunata [33] = assay: Antifungal activity against Curvularia lunata MTCC 581 after 48 hrs; format: functional; conditions: MTCC 581, 48 h
Bacillus cereus [34] = assay: Antimicrobial activity against Bacillus cereus MTCC 7350 assessed as diameter of inhibition zone at 80 uM after 24 hrs by Kirby -Baur disc diffusion method; format: functional; conditions: MTCC 7350, 24 h, read-out: DIZ; outline: as §1
Curvularia lunata [35] = assay: Antifungal activity against Curvularia lunata MTCC 581 assessed as zone of inhibition at 40 uM after 48 hrs by disc diffusion method; format: functional; conditions: MTCC 581, 48 h, read-out: IZ; outline: as §3
HCT-116 = assay: Cytotoxicity against human HCT116 cells after 24 hrs by MTT assay; format: functional, cell-based; outline: as §4
Trichoderma viride [36] = assay: Antifungal activity against Trichoderma viride MTCC 1107 assessed as zone of inhibition at 40 uM after 48 hrs by disc diffusion method; format: functional; conditions: MTCC 1107, 48 h, read-out: IZ; outline: as §3

SMILES: COc1cc(/C=C/C(CC(/C=C/c2ccc(O)c(OC)c2)=N/c2ccc(S(=O)(=O)Nc3cc(C)on3)cc2)=N\c2ccc(S(=O)(=O)Nc3cc(C)on3)cc2)ccc1O
- zone of inhibition at 40 µM (Escherichia coli [1]): 21 mm
- MIC (Trichoderma viride [2]): 40 µM (≈ 33.6 µg/mL)
- MIC (Pseudomonas aeruginosa [3]): 40 µM (≈ 33.6 µg/mL)
- MIC (Aspergillus niger [4]): > 80 µM
- inhibition zone (IZ) (Aspergillus flavus [5]): inactive
- MIC (Salmonella typhi [6]): 40 µM (≈ 33.6 µg/mL)
- inhibition zone (IZ) (Aspergillus niger [7]): inactive
- zone of inhibition at 40 µM (Salmonella typhi [8]): 26 mm
- MIC (Escherichia coli [9]): 20 µM (≈ 16.8 µg/mL)
- IC50 (QG-56): 100 µM
- zone of inhibition at 20 µM (Trichoderma viride [10]): 9 mm
- zone of inhibition at 20 µM (Bacillus cereus [11]): 11 mm
- inhibition in vivo at 200 mg/kg (Mus musculus): 8%
- zone of inhibition at 20 µM (Curvularia lunata [12]): 9 mm
- inhibition zone (IZ) (Aspergillus flavus [13]): inactive
- inhibition zone (IZ) (Aspergillus niger [14]): inactive
- zone of inhibition at 20 µM (Escherichia coli [15]): 18 mm
- zone of inhibition at 20 µM (Staphylococcus aureus [16]): 17 mm
- zone of inhibition at 80 µM (Staphylococcus aureus [17]): 24 mm
- zone of inhibition at 20 µM (Salmonella typhi [18]): 18 mm
- zone of inhibition at 80 µM (Aspergillus flavus [19]): 9 mm
- IC50 (HepG2): 100 µM
- zone of inhibition at 40 µM (Staphylococcus aureus [20]): 21 mm
- zone of inhibition at 40 µM (Pseudomonas aeruginosa [21]): 21 mm
- zone of inhibition at 80 µM (Trichoderma viride [22]): 13 mm
- zone of inhibition at 80 µM (Aspergillus niger [23]): 10 mm
- MIC (Staphylococcus aureus [24]): 40 µM (≈ 33.6 µg/mL)
- MIC (Aspergillus flavus [25]): > 80 µM
- IC50 (HeLa): 100 µM
- zone of inhibition at 20 µM (Pseudomonas aeruginosa [26]): 16 mm
- zone of inhibition at 80 µM (Escherichia coli [27]): 23 mm
- zone of inhibition at 40 µM (Bacillus cereus [28]): 16 mm
- MIC (Bacillus cereus [29]): 40 µM (≈ 33.6 µg/mL)
- zone of inhibition at 80 µM (Salmonella typhi [30]): 29 mm
- zone of inhibition at 80 µM (Pseudomonas aeruginosa [31]): 26 mm
- zone of inhibition at 80 µM (Curvularia lunata [32]): 11 mm
- MIC (Curvularia lunata [33]): 40 µM (≈ 33.6 µg/mL)
- zone of inhibition at 80 µM (Bacillus cereus [34]): 21 mm
- zone of inhibition at 40 µM (Curvularia lunata [35]): 10 mm
- IC50 (HCT-116): 100 µM
- zone of inhibition at 40 µM (Trichoderma viride [36]): 11 mm

From ChEMBL document CHEMBL2384906, “Biological activity, design, synthesis and structure activity relationship of some novel derivatives of curcumin containing sulfonamides” (Eur J Med Chem, 2013)
